From PubChem
FGF22 binding-1 = binders of human FGF22 protein, primary screen, FGF22 synaptogenesis inhibitor project, biophysical, thermal shift, single point | 340,000 tested, 1.5% active | recombinant FGF22 thermal shift, SYPRO orange fluorescence; percent of sucrose octasulfate shift, DMSO zero | AID 651658, 2012 | activity (Tm shift, normalised), % at 9.99 µM | Fibroblast growth factor 22 (Homo sapiens), Q9HCT0;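 active means mean Tm shift, scaled 0 neutral to 100 positive control, at about 1.3% or above, every replicate too, limit read from the data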
UCH37 DUB inh = inhibitors of human UCH37 deubiquitinase, primary screen, biochemical, Ub-AMC cleavage, fluorescence; Ubiquitin carboxyl-terminal hydrolase isozyme L5 (Homo sapiens), Q9Y5K5; purified proteasome/UCH37; inhibition, % (concentration not given with the values); 330,000 tested, 0.33% active; AID 588478, 2011;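 active means mean inhibition over replicate wells above about 20%, limit read from the data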;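 further: 0% = compound-free wells with enzyme and 100% = wells lacking proteasome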
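Schedule: 30 min plus 25 min, room temperature / Material: human UCH37 within purified proteasomes / Technique: AMC fluorescence intensity at 355/460 nm / Buffer or medium: pH 7.4 Tris-HCl (50 mM) with ovalbumin, ATP-MgCl2, DTT / Controls: wells without proteasome as full block, compound-free enzyme plus substrate as uninhibited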
NSD2 HMT inh = NSD2 histone methyltransferase inhibitors, primary screen, biochemical, AlphaScreen, single concentration, set 2; Histone-lysine N-methyltransferase NSD2 (Homo sapiens), O96028; NSD2 peptide methylation, 120 min; inhibition, % at 12.5 µM; 310,000 tested, 0.54% active; in the data active means inhibition above about 50%
SIRT5 block = SIRT5 desuccinylase inhibitors, primary screen, biochemical, fluorescence imaging, single point, set 5; NAD-dependent protein deacylase sirtuin-5, mitochondrial (Homo sapiens), Q9NXA8; Purified SirT5, succinyl-peptide AMC, trypsin-coupled fluorescence; inhibition, % at 15 µM; 330,000 tested, 1.1% active; in the data active means inhibition above about 15%
Target sequence (Q9NXA8 whole entry, looked up): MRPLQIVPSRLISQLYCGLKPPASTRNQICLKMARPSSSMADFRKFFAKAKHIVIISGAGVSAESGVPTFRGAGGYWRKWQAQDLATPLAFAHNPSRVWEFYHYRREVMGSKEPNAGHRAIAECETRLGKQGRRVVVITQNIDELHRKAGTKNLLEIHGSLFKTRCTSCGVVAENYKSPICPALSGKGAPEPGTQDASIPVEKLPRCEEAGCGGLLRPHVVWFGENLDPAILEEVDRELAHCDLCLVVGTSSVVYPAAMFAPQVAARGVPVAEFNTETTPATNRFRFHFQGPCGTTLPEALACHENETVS
CASP6 VEID inh = human caspase-6 inhibitors, primary screen, biochemical, VEID-R110 fluorescence, single point, set 2. purified caspase-6, Z-VEID-R110 cleavage fluorescence. inhibition, % at 12.5 µM. 350,000 tested, 0.53% active;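 active means mean inhibition across replicates at least about 35%, with every replicate also reaching that limit, limit read from the data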;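 further: 0% = median of neutral control wells and 100% = no fluorescence left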
Target sequence (P55212 24-179 limits assumed): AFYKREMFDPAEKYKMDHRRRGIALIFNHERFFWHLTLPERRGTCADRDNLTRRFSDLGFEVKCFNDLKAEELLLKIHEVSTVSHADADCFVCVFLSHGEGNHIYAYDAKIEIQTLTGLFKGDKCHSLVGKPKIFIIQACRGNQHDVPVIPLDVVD
Target sequence (P55212 194-293 limits assumed): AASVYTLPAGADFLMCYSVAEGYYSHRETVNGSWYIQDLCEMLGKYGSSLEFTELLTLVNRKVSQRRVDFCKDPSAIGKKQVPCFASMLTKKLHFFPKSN
UCH37 confirm = retest of human UCH37 deubiquitinase inhibitors, confirmation, biochemical, Ub-AMC cleavage rate, fluorescence. inhibition, % at 20 µM. shares compounds with UCH37 DUB inh. 480 tested, 27% active. AID 624100, 2012. Proteasome-bound UCH37;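 active means average inhibition over replicates above about 50%, so the earlier screening hit is confirmed, limit read from the data; inactive means the rest, counted as false positives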;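 further: based on cleavage rate fitted by regression over a 30 min kinetic read; 0% = proteasome plus Ub-AMC and 100% = Ub-AMC without proteasome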
FGF22 binding-2 = binders of human FGF22 protein, dose response, FGF22 synaptogenesis inhibitor project, biophysical, thermal shift, cherry-pick retest; thermal shift activity, °C (ΔTm) at 38 µM; shares compounds with FGF22 binding-1; 1,000 tested, 2% active; recombinant FGF22 thermal shift, SYPRO orange fluorescence;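 active means fitted rise in melting shift crosses a set limit at or below the top valid dose tested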
SYPRO no-protein = compound-only thermal shift signal without protein, dose response, artefact control for FGF22 binder project, biochemical, cherry-picked samples, RT-PCR instrument. AID 743019, 2013. compound-only SYPRO orange thermal shift counter-screen, no protein. AC50, µM (series often up to 38 µM). shares compounds with FGF22 binding-1. 1,000 tested, 2% active;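 active means rising signal whose fitted curve reaches the 0.54 level within the top valid dose, showing a melting point, actives reach about 13 µM in these data; inactive means the rest, including activity in the opposite direction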; further: value is where the raw curve crosses a fixed level and not half-maximal
CASP1 counter = human caspase-1 inhibitors, dose response, selectivity assay for caspase-6 inhibitor project, biochemical, Z-YVAD-R110 fluorescence, cherry-pick, set 2 | shares compounds with CASP6 VEID inh | purified caspase-1, Z-YVAD-R110 cleavage fluorescence | activity change, negative = inhibition, % at 35 µM | 100 tested, under 10 active | AID 743289, 2014;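 active means compounds lowering fluorescence whose fitted half-maximal concentration is no more than twice their top tested dose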
* marks the source's active call; other numbers are inactive results; ! = repeats disagree. Only some compounds are listed: those with a hit (about 2.6% of all), similar ones and a draw of the others.

Results for CS(=O)(=O)NCCC1=CCCCC1 ?
UCH37 DUB inh: 44*; NSD2 HMT inh: 1; UCH37 confirm: 80*

Results for CN(C)c1ccc(C(C(=O)NC2CCCCC2)N(Cc2ccco2)C(=O)c2snc(C(N)=O)c2N)cc1 (stereo not given) ?
FGF22 binding-1: 0; UCH37 DUB inh: 68*; NSD2 HMT inh: 11; CASP6 VEID inh: -1; UCH37 confirm: -21

How did CC(=O)Nc1ccc(S(=O)(=O)N2CCC(c3nc4ccc(C)cc4[nH]3)CC2)cc1 do in these assays?
UCH37 DUB inh: 28*; NSD2 HMT inh: 4; UCH37 confirm: 12

How did Cc1ccc(S(=O)(=O)Nc2cccc3c2O[C@@H](CN(C)Cc2ccc(C(=O)Nc4ccccc4N)cc2)[C@H](C)CN([C@@H](C)CO)C3=O)cc1 do in these assays?
FGF22 binding-1: 0; SIRT5 block: -8

What do the screens show for `Cc1ccc(NC2C(=O)NC(=O)NC2=O)cc1`?
FGF22 binding-1: 0; UCH37 DUB inh: 80*; SIRT5 block: -1; CASP6 VEID inh: 16; UCH37 confirm: -2

What do the screens show for `Cc1ccc(C(=O)NNc2cc(N3CCCC3)nc(N3CCCC3)n2)cc1`?
UCH37 DUB inh: 49*; UCH37 confirm: 50*

Results for CC(C)C(=O)Nc1nnc(SCC(=O)Nc2ccc3c(c2)OCO3)s1 ?
UCH37 DUB inh: 2; NSD2 HMT inh: -2

Results for CC(=NNC(=O)CNC(=O)c1ccccc1Br)c1ccco1 ?
UCH37 DUB inh: 3

What do the screens show for `O=C(NN=c1c(=O)c2ccccc2c1=O)c1ccccc1`?
FGF22 binding-1: 0; UCH37 DUB inh: 79*; NSD2 HMT inh: 2; SIRT5 block: 0; UCH37 confirm: 77*

Results for COC(=O)C[C@H]1CC[C@@H]2[C@@H](COc3ccc(NC(=O)Nc4cccc(F)c4)cc3C(=O)N2C)O1 ?
FGF22 binding-1: 0; SIRT5 block: 2; CASP6 VEID inh: 0

How did CC(=O)N(C[C@H]1N[C@H](CO)[C@@H]1c1ccc(-c2ccc(F)cc2)cc1)C(C)C do in these assays?
FGF22 binding-1: 0; SIRT5 block: -3; CASP6 VEID inh: -1

How did C(C#CCCCCCCCCC[n+]1ccccc1)#CCCCCCCCCC[n+]1ccccc1 do in these assays?
UCH37 DUB inh: 34*; NSD2 HMT inh: 17; UCH37 confirm: 69*

What do the screens show for `CCOc1ccc(CNC(=S)NN=Cc2ccncc2)cc1`?
UCH37 DUB inh: 44*; UCH37 confirm: -11

Results for CCN1C(=O)C2(C(C(=O)c3ccc(C)o3)=C(O)C(=O)N2CCCN2CCOCC2)c2ccccc21 (stereo not given) ?
UCH37 DUB inh: 46*; NSD2 HMT inh: -2; UCH37 confirm: 20

Results for N#CC(=NNc1ccc([N+](=O)[O-])cc1)C(N)=S ?
UCH37 DUB inh: 29*; UCH37 confirm: 19

What do the screens show for `Cc1noc(C)c1S(=O)(=O)Nc1cccc2c1O[C@H](CN(C)Cc1ccc(C(=O)O)cc1)[C@@H](C)CN([C@@H](C)CO)C2=O`?
FGF22 binding-1: 0; SIRT5 block: 4; CASP6 VEID inh: -2

Results for Cn1c(Cc2nc3ccccc3n2C)nc2ccccc21 ?
FGF22 binding-1: 0; UCH37 DUB inh: 42*; UCH37 confirm: 15

How did CC1=NN(C(=O)CSCc2ccccc2)C(O)(c2ccccc2)C1 (stereo not given) do in these assays?
FGF22 binding-1: 0; UCH37 DUB inh: 32*; NSD2 HMT inh: 0; SIRT5 block: -2; CASP6 VEID inh: 0; UCH37 confirm: 16

What do the screens show for `CCc1nnc(NS(=O)(=O)c2ccc(Nc3ccc([N+](=O)[O-])c4nonc34)cc2)s1`?
FGF22 binding-1: 2.0*; UCH37 DUB inh: 35*; NSD2 HMT inh: 16; SIRT5 block: 7; CASP6 VEID inh: 25; UCH37 confirm: 31; FGF22 binding-2: 0.2; SYPRO no-protein: inactive

Results for CC(=O)N1CCCc2cc(S(=O)(=O)NCCC3=CCCCC3)ccc21 ?
UCH37 DUB inh: 54*; NSD2 HMT inh: 1; UCH37 confirm: 76*

How did C[C@@H]1CN([C@H](C)CO)C(=O)c2cc(N(C)C)ccc2O[C@@H](C)CCCCO[C@@H]1CN(C)S(C)(=O)=O do in these assays?
FGF22 binding-1: 0; SIRT5 block: -2; CASP6 VEID inh: 0

How did Cn1nc(-c2ccccn2)nc2c(=O)n(C)c(=O)nc1-2 do in these assays?
FGF22 binding-1: 0; UCH37 DUB inh: 97*; SIRT5 block: 3; CASP6 VEID inh: 95*; UCH37 confirm: 100*; CASP1 counter: -3

Results for C[C@H](CO)N1C[C@H](C)[C@@H](CN(C)Cc2ccc(C(F)(F)F)cc2)OCCCC[C@H](C)Oc2ccc(NC(=O)c3ccncc3)cc2C1=O ?
FGF22 binding-1: -1; SIRT5 block: 8; CASP6 VEID inh: 0

How did O=C(O)CSc1cc(NS(=O)(=O)c2cccc([N+](=O)[O-])c2)c2ccccc2c1O do in these assays?
FGF22 binding-1: 0; UCH37 DUB inh: 30*; SIRT5 block: 6; CASP6 VEID inh: 68*; UCH37 confirm: 83*
